Source: PMC12393906 (Molecular Therapy, 2025)

Columns and labels:
ERO1α [1] = conditions: read-out: IC50 (ERO1α); cited from earlier work
[2] = tested on: lysine-specific demethylase 1; conditions: cited from earlier work
ERO1α [3] = conditions: read-out: KD (ERO1α); cited from earlier work
Mao-A = conditions: read-out: IC50 (Mao-A); cited from earlier work
Recombinant human ERO1α = biological target: T1, Recombinant human ERO1α (Homo sapiens, UniProt Q96HE7); assay: fluorescence-based ERO1α activity assay; format: biochemical; conditions: 0.01–1 μM FAD
T1 sequence (Q96HE7 24-468): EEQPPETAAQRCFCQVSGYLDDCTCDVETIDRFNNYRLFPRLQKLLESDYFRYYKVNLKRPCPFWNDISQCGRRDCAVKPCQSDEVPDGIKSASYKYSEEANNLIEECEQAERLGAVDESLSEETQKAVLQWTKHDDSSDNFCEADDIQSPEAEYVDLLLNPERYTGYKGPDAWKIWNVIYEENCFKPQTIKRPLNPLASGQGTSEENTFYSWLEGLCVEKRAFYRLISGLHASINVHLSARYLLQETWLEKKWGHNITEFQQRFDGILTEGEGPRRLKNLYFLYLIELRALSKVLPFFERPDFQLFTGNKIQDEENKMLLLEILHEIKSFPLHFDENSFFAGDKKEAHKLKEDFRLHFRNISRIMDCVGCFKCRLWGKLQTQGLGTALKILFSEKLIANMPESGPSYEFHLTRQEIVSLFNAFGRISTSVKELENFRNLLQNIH

C57BL/6 mice [4] = assay: Tail bleeding time and hemoglobin content; format: in vivo, mouse; conditions: iv 5 μg/g BW
C57BL/6 mice [5] = assay: FeCl3-induced carotid arterial thrombosis; format: in vivo, mouse; conditions: iv 5 μg/g BW; 7% or 10% FeCl3
Summary of the method: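 Male and female mice, 8–12 weeks, were anaesthetised with ip ketamine/xylazine. A 2 × 2 mm filter disc carrying 1.2 μL of 7 or 10% FeCl3 was placed on the carotid artery for 2 min. Flow was monitored by Doppler flow meter. TTO was the time from disc removal to stable occlusion (no flow for 5 min).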

## CN(C)c1ccc(/C=C2\Oc3cc(O)ccc3C2=O)cc1 [Compound T151742]
ERO1α [1]
  IC50: 8.7 µM
[2]
  binding to lysine-specific demethylase 1: does not bind
ERO1α [3]
  Kd: 31.4 µM
Mao-A
  IC50: 1 µM

## Cc1cc2nc3c(=O)[nH]c(=O)nc-3n(C[C@H](O)[C@H](O)[C@H](O)COP(=O)(O)OP(=O)(O)OC[C@H]3O[C@@H](n4cnc5c(N)ncnc54)[C@H](O)[C@@H]3O)c2cc1C [FAD, flavin adenine dinucleotide]
Recombinant human ERO1α
  effect of exogenous FAD on ERO1α activity: significantly increased ERO1α activity

## eptifibatide
C57BL/6 mice [4]
  tail bleeding times and blood loss: markedly increased both
C57BL/6 mice [5]
  time to occlusion (TTO): significantly prolonged TTO irrespective of the FeCl3 concentration
